Compound activity: PubChem, several laboratories
PfM18AAP inh-1 = PfM18AAP enzyme inhibition | recombinant PfM18AAP, H-Glu-NHMec fluorogenic cleavage | inhibition, % at 7.35 µM | 290,000 tested, 1.2% active;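 active means inhibition above the campaign mean inhibition over all tested compounds plus 3 SD, cut at about 28% in these data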;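 further: 0% = plate median of test compound wells and 100% = 2 mM ZnCl2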
RBBP9 inh = blocks human serine hydrolase RBBP9 | 220,000 tested, 0.2% active | inhibition, % at 7.94 µM | O75884 | recombinant RBBP9, FP-Rh probe fluorescence polarization;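 active means inhibition above the campaign mean of all tested compounds plus 3 SD, cut at about 14% in these data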;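 further: plate controls were DMSO wells with RBBP9 for no effect and wells lacking RBBP9 protein for full effect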
Target sequence (O75884 whole entry, looked up): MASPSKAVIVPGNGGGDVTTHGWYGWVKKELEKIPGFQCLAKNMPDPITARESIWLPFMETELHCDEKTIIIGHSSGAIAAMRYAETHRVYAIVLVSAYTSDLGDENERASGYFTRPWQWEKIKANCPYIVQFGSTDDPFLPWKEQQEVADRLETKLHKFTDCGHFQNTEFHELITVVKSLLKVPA
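Measured by – fluorescence polarization · Test system – RBBP9 protein · Input – 2.5 µM RBBP9 dispensing solution, before mixing · Measure – percent inhibition from mP, scaled between DMSO and no-protein wells · Benchmarks – DMSO-treated enzyme wells and wells lacking RBBP9 · Times – preincubation 30 min plus labeling 45 min at 25 °C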
Runt-CBFb FRET = Runt domain-CBFb interaction inhibition; Cerulean-Runt/Venus-CBFb FRET ratio 530/480, 1 h; inhibition, % at 20 µM; 220,000 tested, 0.46% active; AID 1496;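 active means inhibition over about 50% at 20 µM in the single-dose screen, limit read from the data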;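 further: 0% = DMSO wells and 100% = excess unlabeled CBFb competitor control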
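Assay system: Cerulean-tagged RUNX1 Runt domain (FRET donor) fusion protein / Amount: 100 nM each of Venus-CBFb and Cerulean-Runt domain / Medium: Tris buffer pH 7.5 with salts and BSA / Also added: Venus-CBFb 100 nM / Schedule: 1 h complex formation plus 1 h compound treatment, room temperature / Signal: FRET fluorescence / Read-out: loss of energy transfer signal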
Runt-SMMHC FRET = inhibitors of human RUNX1 Runt domain binding to CBFb-SMMHC | Q01196+Q13951 | Cerulean-Runt/Venus-CBFb-SMMHC FRET ratio 530/480, 1 h | inhibition, % at 20 µM | 220,000 tested, 0.74% active | AID 1434;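 active means mean inhibition across duplicate retests at 20 µM reaching about 50%, limit read from the data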;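 further: 0% = DMSO wells and 100% = wells with excess untagged CBFb-SMMHC; inhibitors lower the FRET ratio by blocking Runt binding to CBFb-SMMHC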
RanGTP-Imp inh = disruptors of Ran-importin-beta complex formation – biochemical, FRET, CFP-Ran, YFP-importin-beta, homogeneous, primary screen; cell-free CFP-Ran/YFP-importin-beta FRET ratio; inhibition, % (test concentration not listed); 300,000 tested, 1.1% active; AID 2216;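 active means more than half of the replicate wells show a fall in the fluorescence ratio signal beyond about 16%, limit read from the data, passing the limit was not always enough; inconclusive means exactly half of the replicate wells pass the set limit; inactive means fewer than half of replicates pass the limit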;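 further: 0% = DMSO wells and 100% = Ran loaded with GDP instead of GTP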
Hck Nef HTS = blocks Nef-activated human Hck kinase. P08631. Recombinant Hck-YEEI plus Nef, Z-Lyte FRET kinase assay. inhibition, % at 20 µM. 220,000 tested, 0.68% active;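 active means Hck-Nef kinase inhibition above about 50%, limit read from the data; inactive means inhibition below that limit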;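 further: 0% = DMSO with Hck plus Nef and 100% = Hck alone without Nef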
PfM18AAP inh-2 = confirmation of Plasmodium falciparum M18 aspartyl aminopeptidase inhibitors | inhibition, % at 7.35 µM | AID 2170 | 2,400 tested, 28% active | recombinant PfM18AAP, H-Glu-NHMec fluorogenic cleavage | shares compounds with PfM18AAP inh-1;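 active means mean inhibition over replicate wells above the hit cutoff set for the earlier primary screen, cut at about 29% in these data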;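 further: 0% = median of test compound wells and 100% = 2 mM ZnCl2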
CTSL1 confirm = counter-screen for PFM18AAP inhibitors: confirmation of human cathepsin L inhibitors. shares compounds with PfM18AAP inh-1. purified cathepsin L1, Z-Leu-Arg-MCA fluorescence. inhibition, % at 5.96 µM. 2,400 tested, under 10 active;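 active means average inhibition across replicates above the hit cutoff set in the earlier primary screen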;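 further: 0% = median of test compound wells and 100% = Z-Phe-Ala-diazomethylketone 1 µM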
Target sequence (P07711 whole entry, looked up): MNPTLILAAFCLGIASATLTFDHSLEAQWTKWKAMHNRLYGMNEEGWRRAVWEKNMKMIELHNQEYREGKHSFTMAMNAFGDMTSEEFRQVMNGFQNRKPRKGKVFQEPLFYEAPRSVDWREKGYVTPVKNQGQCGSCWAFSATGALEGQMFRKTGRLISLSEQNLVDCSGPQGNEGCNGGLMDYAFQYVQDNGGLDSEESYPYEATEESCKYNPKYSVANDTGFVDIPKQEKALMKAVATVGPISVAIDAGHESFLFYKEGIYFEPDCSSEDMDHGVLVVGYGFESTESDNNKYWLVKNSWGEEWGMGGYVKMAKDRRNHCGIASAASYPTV
Numbers without * were called inactive. In the library only some 2.9% were active in any assay of this set; here they are far more common.

Screening c1ccc2c(c1)CCN2CCN1CCc2ccccc21 returned PfM18AAP inh-1 4, RBBP9 inh 6, Runt-CBFb FRET -2, Runt-SMMHC FRET -1, RanGTP-Imp inh 5 and Hck Nef HTS 1.
For COc1cc(/C=N/Nc2nncn2/N=C/c2ccc(O)c(OC)c2)ccc1O the results were PfM18AAP inh-1 63*, RBBP9 inh 2, Runt-CBFb FRET 3, Runt-SMMHC FRET 2, RanGTP-Imp inh -1, Hck Nef HTS 29, PfM18AAP inh-2 42* and CTSL1 confirm 2.
For CCCCn1nnnc1NCc1ccc(C)cc1 the results were PfM18AAP inh-1 4 and RanGTP-Imp inh 3.
For O=C1C2C3C=CC(CC3)C2C(=O)N1/N=C/c1ccc(O)c(O)c1 (stereo unspecified) the results were PfM18AAP inh-1 54*, RBBP9 inh -4, Runt-CBFb FRET 7, Runt-SMMHC FRET 2, RanGTP-Imp inh 0, Hck Nef HTS 2, PfM18AAP inh-2 45* and CTSL1 confirm -1.
Screening COc1ccc(Br)cc1S(=O)(=O)Nc1ncn[nH]1 returned PfM18AAP inh-1 24 and RanGTP-Imp inh -4.
Screening Nc1nncn1C(=O)CCCOc1ccccc1 returned PfM18AAP inh-1 35*, RBBP9 inh -5, Runt-SMMHC FRET 4, RanGTP-Imp inh inconclusive, Hck Nef HTS 1, PfM18AAP inh-2 50* and CTSL1 confirm -3.
For COc1cc(N/N=C/c2ccccc2O)ncn1 the results were PfM18AAP inh-1 41*, RBBP9 inh -4, Runt-CBFb FRET 4, Runt-SMMHC FRET 5, RanGTP-Imp inh 0, Hck Nef HTS 13, PfM18AAP inh-2 -18 and CTSL1 confirm 4.
For O=C(NNc1ccc(Cl)nn1)c1ccc(Cl)cc1 the results were PfM18AAP inh-1 38*, RBBP9 inh -8, Runt-CBFb FRET -1, Runt-SMMHC FRET -2, RanGTP-Imp inh -1, Hck Nef HTS -2, PfM18AAP inh-2 -4 and CTSL1 confirm -2.
Screening Cc1ccccc1NC(=S)Nn1cnnc1 returned PfM18AAP inh-1 73*, RanGTP-Imp inh -1, PfM18AAP inh-2 52* and CTSL1 confirm 4.
Screening CCOc1cc(/C=C2\SC(N)=NC2=O)ccc1O returned PfM18AAP inh-1 38*, RanGTP-Imp inh -5, PfM18AAP inh-2 -16 and CTSL1 confirm 0.
For CCN1CCN(C(=S)Nc2ccc(Cl)c(Cl)c2)CC1 the results were PfM18AAP inh-1 0, RBBP9 inh -7, Runt-CBFb FRET 1, Runt-SMMHC FRET -5, RanGTP-Imp inh -3 and Hck Nef HTS 2.
Cc1ccc(-c2nc(NC(=O)c3cc(C(C)(C)C)nn3C)sc2C)cc1Cl was read as PfM18AAP inh-1 3, RBBP9 inh 0, Runt-CBFb FRET 0, Runt-SMMHC FRET -2, RanGTP-Imp inh -4 and Hck Nef HTS 3.
COc1ccc(-c2cc(C(=O)NCC(c3ccco3)N(C)C)c3ccccc3n2)cc1OC (stereo unspecified) was read as RanGTP-Imp inh 1.
For COc1cccc(/C=N/N2C(=O)CSC2=S)c1O the results were PfM18AAP inh-1 32*, RBBP9 inh 1, Runt-CBFb FRET 35, Runt-SMMHC FRET 28, RanGTP-Imp inh 0, Hck Nef HTS -20, PfM18AAP inh-2 26 and CTSL1 confirm 0.
`COc1cc(C2C3=C(CC(C)(C)CC3=O)N(C)C3=C2C(=O)CC(C)(C)C3)ccc1O` gave PfM18AAP inh-1 34*, RanGTP-Imp inh 11, PfM18AAP inh-2 -16 and CTSL1 confirm -4.
For Cn1c(O)c(/C=N/NC(=O)c2cc3ccccc3cc2O)c2ccccc21 the results were PfM18AAP inh-1 32*, RanGTP-Imp inh -3, PfM18AAP inh-2 0 and CTSL1 confirm 7.
Screening CCC(=O)NNc1nc2c(C)cccc2s1 returned PfM18AAP inh-1 48*, RBBP9 inh 4, Runt-CBFb FRET 37, Runt-SMMHC FRET -2, RanGTP-Imp inh 1, Hck Nef HTS 15, PfM18AAP inh-2 23 and CTSL1 confirm -4.
`N#CCN1C(=O)NC2(CCCc3sccc32)C1=O` (stereo unspecified) gave PfM18AAP inh-1 -2 and RanGTP-Imp inh -6.
Screening COc1cc(/C=C2\SC(=Nc3ccc(O)cc3)NC2=O)cc(OC)c1OC returned PfM18AAP inh-1 -17, RBBP9 inh -3, Runt-CBFb FRET -6, Runt-SMMHC FRET -18, RanGTP-Imp inh 5 and Hck Nef HTS 16.
CCN(CC)c1ccc(N=C2C(=O)Nc3ccccc32)cc1 was read as PfM18AAP inh-1 63*, RanGTP-Imp inh -4, PfM18AAP inh-2 -24 and CTSL1 confirm -1.
For O=C1c2ccccc2NC(c2ccc(F)cc2)N1Cc1ccccc1 (stereo unspecified) the results were PfM18AAP inh-1 5 and RanGTP-Imp inh -1.
For CC1CCCC(C)N1CCNC(=O)CCc1nnc2n(Cc3ccccc3)c(=O)c3ccccc3n12 (stereo unspecified) the results were PfM18AAP inh-1 -2 and RanGTP-Imp inh 7.
Screening O=C(NNc1cc(Cl)ccc1Cl)c1c(F)cccc1Cl returned PfM18AAP inh-1 19, RBBP9 inh -3, Runt-CBFb FRET 0, Runt-SMMHC FRET 0, RanGTP-Imp inh -5 and Hck Nef HTS -7.
Screening C=CCOc1ccc(C2/C(=C(\O)c3ccc4c(c3)CC(C)O4)C(=O)C(=O)N2CCN2CCOCC2)cc1OCC (stereo unspecified) returned PfM18AAP inh-1 6 and RanGTP-Imp inh 0.
Screening OCCN1CCN(C(=S)Nc2ccc(SC(F)F)cc2)CC1 returned PfM18AAP inh-1 3, RBBP9 inh -5, Runt-CBFb FRET -2, Runt-SMMHC FRET 0, RanGTP-Imp inh 5 and Hck Nef HTS 23.
For O=c1/c(=C/c2cccc3ccccc23)sc2ncnn12 the results were PfM18AAP inh-1 44*, RBBP9 inh -5, Runt-CBFb FRET -3, Runt-SMMHC FRET -3, RanGTP-Imp inh -3, Hck Nef HTS 1, PfM18AAP inh-2 35* and CTSL1 confirm -5.
`Cc1ccc(-c2nc(N/N=C/c3ccncc3)c3ccccc3n2)cc1` gave PfM18AAP inh-1 43*, RBBP9 inh -3, Runt-CBFb FRET -8, Runt-SMMHC FRET 0, RanGTP-Imp inh 3, Hck Nef HTS -2, PfM18AAP inh-2 -69 and CTSL1 confirm 1.
